# According to the EternaBench riboswitch data:
# Tested on: MS2 coat protein
# Assay: apparent Kd, MS2 coat protein; higher = weaker binding; RNA-MaP array; FMN 200 µM where present
# Outline: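 Binding was read on Illumina sequencing-chip clusters where stalled E. coli RNA polymerase had transcribed each design. A titration of SNAP-549-labelled MS2 coat protein began at 0.7 or 1.5 nM and doubled to 3 µM, once without ligand and once with constant ligand, in 100 mM Tris-HCl pH 7.5, 80 mM KCl, 4 mM MgCl2, BSA, DTT, yeast tRNA and Tween-20. The apparent Kd is the median of filtered per-cluster binding-curve fits, based on green signal normalised to red-channel RNA signal and control-cluster median Fmax.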
# [1] = designed as: OFF switch for flavin mononucleotide, no ligand
# [2] = ligand present: flavin mononucleotide, designed as: OFF switch for flavin mononucleotide
# [3] = designed as: ON switch for flavin mononucleotide, no ligand
# [4] = ligand present: flavin mononucleotide, designed as: ON switch for flavin mononucleotide
Sequence,apparent Kd [1] [nM],apparent Kd [2] [nM],apparent Kd [3] [nM],apparent Kd [4] [nM]
CUCGUGUAAGGAUAUACGAGUCACGGAAAUAAACCGUGAAGGUAGAAGGUACAUGAGGAUCACCCAUGUAAAAC,40,347,,
GGGCAACAUGAGGAUCACCCAUGUGAGGAUAUGGGCCCGGGCCCGAAAGGGCCCGGGCCCAGAAGGCACAGCCC,17.9,17.1,,
AAGAAGUCAGGAUAUGCAUGGCGGGACUUGCGUCGUGGCGUGCAGAAGGGACAUGAGGAUCACCCAUGUAAAGG,151,180,,
AGUAAGAUGCAGAAGGUGUCAGCGAGAGCUACGACAUGAGGAUCACCCAUGUACUAGUGAGAGUACGAGGAUAUGCAUCUUACA,,,37.3,13.9
CGGGCGCCGAAGGGCGAAAGCCCACAUGAGGAUCACCCAUGUAGAAGGAGGGAAGAAACCAAAACCUAGGAUAUACAGGCGCCA,8.43,10.5,,
CCUAUGUGAGGAUAUCACUGGUCUGCUCACUAGAUGAUCAGUGAGAAGGCACAUGAGGAUCACCCAUGUCAGUG,183,41.7,,
CCAGGCUUCGAGAAGGACAUGAGGAUCACCCAUGUGCGUGUAAAACAGCCGUGAGGCUGCAUCAUGUAGGAUAUCGGAGUCUGC,293,88.9,,
GGAUAAUUGAUCCUUUUUUAUUACAUGAGGAUCACCCAUGUGCAGGAUAUCGAUUAUUAUAGUUUCGAGAAGGGCAAGAAUUGU,73.4,276,,
GUUUCACAUGAGGAUCACCCAUGUGAGGAUAUCGAUUUGUUAACCGUAGUUAAUAGAUCGAGAAGGCGCGUGAU,70.6,68.8,,
GGAGCCGGUACUGAGGAUAUUCAUAUUAAAACAUGAGGAUCACCCAUGUAGGCCAGAAGGCCUUGGGAGAAGGCGGACCAGCUCG,,,463,32.8
GCUGACGAUGUAGGAUAUCUCGACGAUAAGUCGAGAGAAGGACAUGAGGAUCACCCAUGUACUCCAACGUCAGCGAGGAAACUC,18.2,18.5,,
GCAUGUAAGCAGAAGGGCAGAUAUUUUGAUACUGCAGGAUAUGCAGAAUCAUAUCCACAUGAUAACAUGAGGAUCACCCAUGUA,32.3,29,,
AAAAAACAUGAGGAUCACCCAUGUCAGGAUAUCUGGAGAAACGGAAAGAAAAAGAAACGGAGAAGGGACAUAAA,41.1,48,,
GAUUAGUGAGGAUAUAUUUACGAUCCUCAGCUUUAUUCAGGACAUGAGGAUCACCCAUGUAGAAGGCGUUAAUC,25.8,34.6,,
AUAAAACAUGAGGAUCACCCAUGUCAACAAAGUCGAGGAUAUGGGCAAAUAAAAUAAGAACCAGAAGGCGAAUAUU,,,223,48
CUCAUGUCAGGAUAUCAGUAGUAAAAAAAUAAAAUUACUACUGAGAAGGGACAUGAGGAUCACCCAUGUCCGGG,20.4,18.4,,
GGAUAGGACAGAGGAUAUACCGAUAGGAUCUACUAUCGAACAAUCCUCACAUGAGGAUCACCCAUGUAGAAGGCUGUCCUAUCG,23.9,274,,
AUCCUGCGAGGAUAUACAUAGUUUUUUUCGUUUUGUCUCGAACAUGAGGAUCACCCAUGUAGAAGGUGCUUCAC,71.5,66.9,,
UUUAUGUGAGGAUAUAGUACUCCUUCUAUUAUUAUUGAGUACUAGAAGGCACAUGAGGAUCACCCAUGUAGUAC,30,48.3,,
GCAUCCAAUGUGAGGAUAUACCUCUGGAUACAUAGGUAGAAGGCACAUGAGGAUCACCCAUGUCCUAAGGAUGC,130,149,,
